# Only some compounds are listed: those with a hit (about 2.1% of all), similar ones and a draw of the others.
# MC4R antagonist = antagonists of human melanocortin 4 receptor (MC4R); P32245; MC4R-expressing cells, MTII-stimulated cAMP, LANCE TR-FRET; inhibition, % at 6.5 µM; actives 0.48% (n = 360,000);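 active = inhibition above its plate's cutoff, the mean of tested wells on that plate plus 3 SD, cut at about 29% in these data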;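 note: 0% = Melanotan II alone and 100% = Melanotan II plus saturating MCL0020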
# Target sequence (P32245 whole entry, looked up): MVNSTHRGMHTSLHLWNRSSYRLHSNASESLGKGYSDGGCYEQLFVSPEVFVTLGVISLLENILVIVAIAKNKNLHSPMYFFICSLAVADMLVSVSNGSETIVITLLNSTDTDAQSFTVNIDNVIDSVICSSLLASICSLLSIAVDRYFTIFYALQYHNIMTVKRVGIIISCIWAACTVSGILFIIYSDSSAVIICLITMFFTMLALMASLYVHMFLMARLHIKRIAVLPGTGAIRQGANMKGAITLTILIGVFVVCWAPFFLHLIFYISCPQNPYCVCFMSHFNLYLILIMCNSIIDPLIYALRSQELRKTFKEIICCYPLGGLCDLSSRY
#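 Material: human MC4R-expressing U2OS cells. Probe or stimulus: Melanotan II challenge. Dosing: 6.5 µM single dose. Times: 30-min compound, 1-h challenge, 1-h detection, room temperature. Technique: TR-FRET with Eu-cAMP and labeled anti-cAMP, 671 nm. Replication: singlicate.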
# F508del corr = correctors of CFTR F508del function in bronchial epithelial cells; CFBE cells, YFP halide quenching; stimulated with forskolin plus potentiator P3; % fluorescence drop versus neutral controls; AID 720511; activity (quench increase), % at 7.58 µM; actives 0.36% (n = 350,000);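 active = mean added fluorescence quench of at least 8% versus neutral control, with both replicates also reaching 8%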;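 note: cells transiently co-express mutant CFTR-F508del with the halide-sensitive YFP; corrector assay measuring rescue of mutant channel to the surface after 24 h compound exposure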
# MC4R ag barr = agonists of human melanocortin 4 receptor (MC4R) beta-arrestin. P32245. AID 540308. activation, % at 8.9 µM. actives 0.98% (n = 360,000). U2OS MC4R beta-arrestin complementation, luminescence; percent of melanotan II response, DMSO zero;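 active = activation above a per-plate cutoff, the mean activation of sample wells on that plate plus 3 SD, cut at about 8% in these data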
# SMARCA2 activ = SMARCA2 function activation, primary screen; MG213 cells, MMTV-luciferase reporter, dexamethasone, overnight; activation, % at 9.1 µM; actives 1% (n = 370,000); AID 652017; in the data active = activation above about 7.8%;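 note: 0% = vehicle wells and 100% = reference activator wells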
# cAMP nonselect = nonselective cAMP signaling inhibitor, MC4R antagonist counter-screen | shares compounds with MC4R antagonist | inhibition, % at 6.5 µM | actives 26% (n = 1,600) | parental U2OS, forskolin cAMP, LANCE TR-FRET;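 active = mean inhibition over triplicates above the low-control well mean plus 3 SD, set per campaign, cut at about 13% in these data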;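 note: signal is single emission at 671 nm which falls as cellular cAMP rises; 0% = forskolin-stimulated wells and 100% = buffer without forskolin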
# MC4R cAMP antag = human MC4R cAMP antagonism confirmation; inhibition, % at 6.5 µM; MC4R-expressing cells, MTII-stimulated cAMP, TR-FRET; shares compounds with MC4R antagonist; actives 27% (n = 1,600); in the data active = inhibition above about 29%;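 note: 0% = agonist stimulated wells alone and 100% = agonist stimulated wells plus saturating reference antagonist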
# * marks the source's active call; other numbers are inactive results; / = no result shown.
SMILES,MC4R antagonist,F508del corr,MC4R ag barr,SMARCA2 activ,cAMP nonselect,MC4R cAMP antag
CCN(C(=O)COC(=O)c1ccc(S(=O)(=O)N2CCCc3ccccc32)cc1)C1CCS(=O)(=O)C1 (configuration not stated),30*,1,-2,3,3,-5
CN(CCCNC(=O)c1cc2c(Cl)nc3ccccc3c2s1)Cc1ccccc1,6,2,3,7,/,/
O=C(NCC[C@@H]1CC[C@@H](NC(=O)C2CCC2)[C@H](CO)O1)c1cc(Cl)cc(Cl)c1,/,-2,/,/,/,/
C[C@@H]1CN([C@H](C)CO)C(=O)c2cc(NC(=O)CCC(F)(F)F)ccc2O[C@@H](C)CCCCO[C@H]1CN(C)Cc1ccccc1,/,0,/,/,/,/
CCNC(=O)COC(=O)c1cc(S(=O)(=O)N2CCCc3ccccc32)ccc1Cl,33*,0,1,4,25*,41*
Cn1c(-c2ccccc2)n[nH]c1=S,33*,0,-2,3,3,7
O=C(Cn1ncc(Cl)c(Cl)c1=O)N1CCN(Cc2ccccc2)CC1,29*,-7,0,-12,26*,40*
CCN(CC(=O)Nc1c(F)cccc1F)C(=O)CCN1C(=O)c2cccc([N+](=O)[O-])c2C1=O,36*,4,-2,0,16*,49*
C=CCSc1nc2ccccc2c(=O)n1C1CCOC(C)(C)C1 (configuration not stated),34*,0,6,-4,-3,6
O=C(NCc1cccnc1)C(=O)Nc1nc2ccccc2s1,30*,1,-1,3,-4,-19
C=CCN1C(=O)[C@@]2(O[C@@H](CCn3cc(CCO)nn3)[C@H]([Si](C)(C)c3ccc(OC)cc3)[C@H]2C)c2cc(N3CCOC3=O)ccc21,/,3,/,/,/,/
O=C(CNC(=O)c1ccc(Cl)cc1Cl)OCc1nc2ccccc2s1,29*,/,2,-2,14*,18
O=C(N/N=C/C(Cl)=C\c1ccccc1)c1cccs1,12,-2,-1,2,/,/
COc1ccc(NC(=O)N(C)C[C@@H]2Oc3ncccc3C(=O)N([C@H](C)CO)C[C@@H]2C)cc1,/,-3,/,/,/,/
CCc1nnc(NC(=O)c2nc(S(=O)(=O)Cc3ccc(C)cc3)ncc2Cl)s1,31*,6,-6,-14,23*,39*
CN(Cc1ccccc1)S(=O)(=O)c1ccc2[nH]c(=O)oc2c1,2,-1,0,-2,/,/
COc1ccc(CN2C[C@H](O)COC[C@H]3O[C@@H](CC(=O)NCc4ccccc4Cl)CC[C@@H]32)cc1,/,-1,/,/,/,/
COc1cccc(C(=O)c2c[nH]c(C(=O)NCc3cccnc3)c2)c1,30*,1,-1,-3,3,12
C[C@H]1CN([C@@H](C)CO)C(=O)c2cc(N(C)C)ccc2O[C@H]1CN(C)S(=O)(=O)c1ccccc1,/,3,/,/,/,/
COc1ccc(C(=O)/C=C/c2cccs2)c(OC(=O)N2CCOCC2)c1,2,/,-2,1,/,/
COc1ccccc1-c1cc2nc(-c3ccccc3)cc(N3CCN(C(=O)c4ccoc4)CC3)n2n1,30*,-2,0,-5,3,8
Cn1cnc(CCNC(=O)C[C@H]2CC[C@@H]3[C@H](COC[C@H](O)CN3C(=O)Nc3ccccc3)O2)c1,/,-1,/,/,/,/
C[C@H](CO)N1C[C@H](C)[C@H](CN(C)Cc2ccccc2)Oc2ncc(-c3ccccc3F)cc2C1=O,/,2,/,/,/,/
CCCC(=O)Nc1ccc2c(c1)C(=O)N(C)C[C@@H](OC)[C@@H](C)CN(Cc1ccc(-c3ccccn3)cc1)[C@H](C)CO2,/,1,/,/,/,/
CCOc1ccc(NC(=O)c2nnn(CC(=O)Nc3ccccc3OCC)c2N)cc1,13,/,2,3,/,/
CC(=O)n1cc([C@@H]2C=C(C(=O)NCc3ccccc3)O[C@H](OCc3ccc(CO)cc3)C2)c2ccccc21,36*,2,-1,2,-2,6
CC(=O)n1cc([C@H]2C=C(C(=O)Nc3ccccc3)O[C@@H](OCc3ccc(CO)cc3)C2)c2ccccc21,31*,/,-1,/,1,12
COc1cccc(Nc2nc(-c3sc(C)nc3C)cs2)c1,29*,3,1,3,0,6
COc1cc(-c2cc(C(=O)Nc3ccc(C)c(S(=O)(=O)N4CCOCC4)c3)c3ccccc3n2)cc(OC)c1OC,32*,2,0,1,4,13
CCc1cc2ccc(OC)cc2nc1SCC(=O)N1CCN(C(=O)c2ccco2)CC1,34*,0,-1,-3,2,18

# High-throughput results from PubChem BioAssay.
